# Assay results from PubChem BioAssay AID602134 (Broad Institute, 2011).
# Activity calls are given as the source filed them.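 How the source made its calls: active means falling transferrin uptake with a fitted half-maximal potency at or below twice the top valid tested dose; inconclusive means flat fit with a 30 to 70% drop, or poor fit; inactive means the rest.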
# Experiment: transferrin endocytosis inhibition in mSR-BI cells, dose response, selectivity assay for SR-BI HDL uptake inhibitor project, imaging, Alexa594-transferrin, dry powder (AID 602134)
# Conditions: series mostly up to 35 µM
# How it was run: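 Reagent: Alexa-594-labelled transferrin at 30 µg/mL final. Test system: mSR-BI cells. Times: transferrin uptake 30 min at 37 °C, stopped on ice. Read-out basis: normalized percent of cells with above-threshold perinuclear transferrin. Buffer or medium: serum-free DMEM with 1% BSA after serum wash. Measured by: high-content fluorescence imaging of Alexa-594 transferrin, DAPI nuclear stain.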
structure (smiles),measurement,value
CC1CCC/C=C/C2CC(O)CC2C(O)/C=C\C(=O)O1 (stereo unspecified),outcome,inactive
